Experimental data taken from ChEMBL document CHEMBL4020721 (Eur J Med Chem, 2017).

What was measured:
NCI-H1993 = test: Growth inhibition of human NCI-H1993 cells after 72 hrs by CCK-8 assay; format: functional, cell-based; conditions: Homo sapiens, NCI-H1993, 72 h
SNU-5 = test: Growth inhibition of human SNU5 cells after 72 hrs by CCK-8 assay; format: functional, cell-based; conditions: Homo sapiens, SNU-5, 72 h
[1] = Intrinsic clearance in human liver microsomes assessed per mg protein at 1 uM preincubated for 5 mins followed by NADPH addition measured after 5 to 30 mins by LC-MS/MS analysis; format: ADME, microsome; conditions: read-out: CLH
Summary of the method: (§1)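 Microsomes (0.5 mg/ml) with 1 µM compound were preincubated 5 min at 37°C in 100 mM phosphate buffer pH 7.4, then started with 1 mM NADPH. Samples were taken at 0, 5, 10 and 30 min, quenched with acetonitrile/tinidazole and run by LC-MS/MS. CLint = k / microsomal protein concentration. Midazolam was the positive control.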

[2] = Intrinsic clearance in rat liver microsomes assessed per mg protein at 1 uM preincubated for 5 mins followed by NADPH addition measured after 5 to 30 mins by LC-MS/MS analysis; format: ADME, microsome; conditions: read-out: CLH; summary of the method: as §1
[3] = Drug recovery in human liver microsomes at 1 uM measured after 30 mins by LC-MS/MS analysis; format: ADME, microsome; conditions: liver microsomes, read-out: Drug recovery
Summary of the method: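 Liver microsomes (0.5 mg/ml) were incubated with 1 µM compound at 37°C in 100 mM phosphate buffer pH 7.4 without NADPH for 30 min. Reactions were quenched with acetonitrile/tinidazole internal standard and analysed by LC-MS/MS. Recovery (%) was taken from the compound/internal standard peak area ratio.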

[4] = Drug recovery in rat liver microsomes at 1 uM measured after 30 mins by LC-MS/MS analysis; format: ADME, microsome; conditions: liver microsomes, read-out: Drug recovery
[5] = Drug recovery in monkey liver microsomes at 1 uM measured after 30 mins by LC-MS/MS analysis
[6] = Intrinsic clearance in monkey liver microsomes assessed per mg protein at 1 uM preincubated for 5 mins followed by NADPH addition measured after 5 to 30 mins by LC-MS/MS analysis; conditions: liver microsomes; read-out: CLH
[7] = biological target: Hepatocyte growth factor receptor (Homo sapiens, UniProt P08581); test: Inhibition of c-MET (unknown origin) using TK substrate-biotin peptide as substrate preincubated for 5 to 10 mins followed by ATP addition measured after 30 mins by HTRF assay
Cytochrome P450 2C19 = Cytochrome P450 2C19 (Homo sapiens, UniProt P33261); test: Reversible inhibition of CYP2C19 in human liver microsomes at 10 uM after 20 mins in presence of NADPH by LC-MS/MS analysis; format: ADME; conditions: microsomes, 20 min, 10 µM
CYP2C9 = CYP2C9 (Homo sapiens, UniProt P11712); test: Time dependent irreversible inhibition of CYP2C9 in human liver microsomes at 10 uM preincubated with compound followed by NADPH addition by LC-MS/MS analysis; format: ADME; conditions: liver microsomes
Summary of the method: (§2)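 HLM (0.2 mg/ml) with 10 µM compound were preincubated 0, 5, 10 or 20 min at 37°C with 1 mM NADPH or PBS. Substrate cocktail (halved concentrations) plus NADPH was then added for 10 min. Metabolites were measured by LC-MS/MS. Kobs is the slope of relative activity versus preincubation time.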

Cytochrome P450 2C9 = Cytochrome P450 2C9 (Homo sapiens, UniProt P11712); test: Reversible inhibition of CYP2C9 in human liver microsomes at 10 uM after 20 mins by in presence of NADPH LC-MS/MS analysis; format: ADME; conditions: microsomes, 20 min, 10 µM
Cytochrome P450 3A4 = Cytochrome P450 3A4 (Homo sapiens, UniProt P08684); test: Reversible inhibition of CYP3A4 in human liver microsomes at 10 uM after 20 mins in presence of NADPH by LC-MS/MS analysis; format: ADME; conditions: microsomes, 20 min, 10 µM
CYP2C19 = CYP2C19 (Homo sapiens, UniProt P33261); test: Time dependent irreversible inhibition of CYP2C19 in human liver microsomes at 10 uM preincubated with compound followed by NADPH addition by LC-MS/MS analysis; format: ADME; summary of the method: as §2
CYP3A4 = CYP3A4 (Homo sapiens, UniProt P08684); test: Time dependent irreversible inhibition of CYP3A4 in human liver microsomes at 10 uM preincubated with compound followed by NADPH addition by LC-MS/MS analysis; format: ADME; conditions: liver microsomes; summary of the method: as §2
CYP2D6 = CYP2D6 (Homo sapiens, UniProt P10635); test: Time dependent irreversible inhibition of CYP2D6 in human liver microsomes at 10 uM preincubated with compound followed by NADPH addition by LC-MS/MS analysis; format: ADME; conditions: liver microsomes; summary of the method: as §2
CYP1A2 = biological target: T1, CYP1A2 (Homo sapiens, UniProt P05177); test: Time dependent irreversible inhibition of CYP1A2 in human liver microsomes at 10 uM preincubated with compound followed by NADPH addition by LC-MS/MS analysis; format: ADME; conditions: liver microsomes; summary of the method: as §2
T1 sequence (P05177 whole entry): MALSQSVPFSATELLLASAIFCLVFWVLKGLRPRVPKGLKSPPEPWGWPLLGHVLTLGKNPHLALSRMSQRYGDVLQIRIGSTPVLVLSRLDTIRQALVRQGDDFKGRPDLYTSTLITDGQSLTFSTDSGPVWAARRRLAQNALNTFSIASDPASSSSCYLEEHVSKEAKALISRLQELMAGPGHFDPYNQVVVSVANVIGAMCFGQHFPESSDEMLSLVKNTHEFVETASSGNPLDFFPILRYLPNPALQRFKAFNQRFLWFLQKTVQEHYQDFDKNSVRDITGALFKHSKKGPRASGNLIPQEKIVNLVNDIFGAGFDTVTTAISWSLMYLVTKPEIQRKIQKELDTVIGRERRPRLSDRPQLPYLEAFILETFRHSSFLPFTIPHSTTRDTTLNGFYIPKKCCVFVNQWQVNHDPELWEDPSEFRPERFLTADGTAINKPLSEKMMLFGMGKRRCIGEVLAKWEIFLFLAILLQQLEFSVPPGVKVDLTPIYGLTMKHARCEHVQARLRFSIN

Sequence of Cytochrome P450 2C19 (P33261 whole entry): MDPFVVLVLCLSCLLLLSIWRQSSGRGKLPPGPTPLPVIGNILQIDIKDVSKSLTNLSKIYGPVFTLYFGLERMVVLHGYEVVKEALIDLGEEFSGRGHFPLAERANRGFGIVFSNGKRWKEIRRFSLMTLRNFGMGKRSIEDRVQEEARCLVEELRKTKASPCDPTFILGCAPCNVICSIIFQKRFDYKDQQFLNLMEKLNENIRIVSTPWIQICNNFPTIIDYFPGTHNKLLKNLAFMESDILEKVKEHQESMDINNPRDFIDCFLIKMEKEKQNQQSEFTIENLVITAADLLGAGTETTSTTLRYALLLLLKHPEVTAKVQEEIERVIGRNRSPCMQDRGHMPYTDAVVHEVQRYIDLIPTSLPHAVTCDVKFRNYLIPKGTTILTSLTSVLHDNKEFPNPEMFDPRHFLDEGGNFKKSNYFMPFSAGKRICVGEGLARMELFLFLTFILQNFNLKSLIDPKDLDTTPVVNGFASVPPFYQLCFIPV
Sequence of CYP2C19 (P33261 whole entry): as above
Sequence of Cytochrome P450 2C9 (P11712 whole entry): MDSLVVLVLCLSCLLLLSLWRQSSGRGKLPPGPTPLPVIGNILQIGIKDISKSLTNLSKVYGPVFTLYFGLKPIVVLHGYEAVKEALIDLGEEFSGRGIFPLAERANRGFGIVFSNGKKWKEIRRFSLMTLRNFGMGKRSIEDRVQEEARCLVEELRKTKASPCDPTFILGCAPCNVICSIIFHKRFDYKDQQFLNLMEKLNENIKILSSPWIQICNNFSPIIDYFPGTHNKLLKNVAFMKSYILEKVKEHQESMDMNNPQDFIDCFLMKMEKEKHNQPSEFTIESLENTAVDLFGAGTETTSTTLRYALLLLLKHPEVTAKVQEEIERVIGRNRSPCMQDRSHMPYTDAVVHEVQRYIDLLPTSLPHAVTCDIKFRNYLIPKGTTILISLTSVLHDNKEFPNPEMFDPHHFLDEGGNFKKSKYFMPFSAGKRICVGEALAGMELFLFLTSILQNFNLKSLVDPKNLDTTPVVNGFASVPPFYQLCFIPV
Sequence of CYP2C9 (P11712 whole entry): as above
Sequence of CYP2D6 (P10635 whole entry): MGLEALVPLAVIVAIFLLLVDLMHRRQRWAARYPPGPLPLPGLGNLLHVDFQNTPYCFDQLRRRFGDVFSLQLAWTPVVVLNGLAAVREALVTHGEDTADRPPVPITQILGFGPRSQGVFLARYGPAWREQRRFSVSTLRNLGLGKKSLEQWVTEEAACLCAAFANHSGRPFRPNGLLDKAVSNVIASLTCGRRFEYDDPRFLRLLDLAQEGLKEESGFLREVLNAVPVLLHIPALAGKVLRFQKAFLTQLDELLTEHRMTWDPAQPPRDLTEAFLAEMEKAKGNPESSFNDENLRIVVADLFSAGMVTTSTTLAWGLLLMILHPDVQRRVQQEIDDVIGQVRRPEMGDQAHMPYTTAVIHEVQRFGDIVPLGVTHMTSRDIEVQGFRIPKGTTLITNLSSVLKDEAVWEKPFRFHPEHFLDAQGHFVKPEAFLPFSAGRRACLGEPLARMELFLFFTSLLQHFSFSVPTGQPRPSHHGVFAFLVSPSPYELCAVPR
Sequence of CYP3A4 (P08684 whole entry): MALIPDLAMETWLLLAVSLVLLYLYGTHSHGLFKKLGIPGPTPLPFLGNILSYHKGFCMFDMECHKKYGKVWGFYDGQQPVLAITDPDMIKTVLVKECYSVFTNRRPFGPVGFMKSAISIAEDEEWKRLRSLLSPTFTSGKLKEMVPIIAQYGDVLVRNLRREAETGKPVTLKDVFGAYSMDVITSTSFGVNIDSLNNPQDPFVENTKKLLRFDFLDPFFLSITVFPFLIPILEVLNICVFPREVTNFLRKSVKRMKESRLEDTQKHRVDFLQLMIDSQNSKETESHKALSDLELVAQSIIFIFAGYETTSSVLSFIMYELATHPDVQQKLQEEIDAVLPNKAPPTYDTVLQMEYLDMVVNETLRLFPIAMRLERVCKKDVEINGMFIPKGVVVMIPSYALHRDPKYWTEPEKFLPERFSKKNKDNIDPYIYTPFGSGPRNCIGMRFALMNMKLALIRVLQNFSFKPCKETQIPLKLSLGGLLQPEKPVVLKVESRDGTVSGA
Sequence of Hepatocyte growth factor receptor (P08581 whole entry): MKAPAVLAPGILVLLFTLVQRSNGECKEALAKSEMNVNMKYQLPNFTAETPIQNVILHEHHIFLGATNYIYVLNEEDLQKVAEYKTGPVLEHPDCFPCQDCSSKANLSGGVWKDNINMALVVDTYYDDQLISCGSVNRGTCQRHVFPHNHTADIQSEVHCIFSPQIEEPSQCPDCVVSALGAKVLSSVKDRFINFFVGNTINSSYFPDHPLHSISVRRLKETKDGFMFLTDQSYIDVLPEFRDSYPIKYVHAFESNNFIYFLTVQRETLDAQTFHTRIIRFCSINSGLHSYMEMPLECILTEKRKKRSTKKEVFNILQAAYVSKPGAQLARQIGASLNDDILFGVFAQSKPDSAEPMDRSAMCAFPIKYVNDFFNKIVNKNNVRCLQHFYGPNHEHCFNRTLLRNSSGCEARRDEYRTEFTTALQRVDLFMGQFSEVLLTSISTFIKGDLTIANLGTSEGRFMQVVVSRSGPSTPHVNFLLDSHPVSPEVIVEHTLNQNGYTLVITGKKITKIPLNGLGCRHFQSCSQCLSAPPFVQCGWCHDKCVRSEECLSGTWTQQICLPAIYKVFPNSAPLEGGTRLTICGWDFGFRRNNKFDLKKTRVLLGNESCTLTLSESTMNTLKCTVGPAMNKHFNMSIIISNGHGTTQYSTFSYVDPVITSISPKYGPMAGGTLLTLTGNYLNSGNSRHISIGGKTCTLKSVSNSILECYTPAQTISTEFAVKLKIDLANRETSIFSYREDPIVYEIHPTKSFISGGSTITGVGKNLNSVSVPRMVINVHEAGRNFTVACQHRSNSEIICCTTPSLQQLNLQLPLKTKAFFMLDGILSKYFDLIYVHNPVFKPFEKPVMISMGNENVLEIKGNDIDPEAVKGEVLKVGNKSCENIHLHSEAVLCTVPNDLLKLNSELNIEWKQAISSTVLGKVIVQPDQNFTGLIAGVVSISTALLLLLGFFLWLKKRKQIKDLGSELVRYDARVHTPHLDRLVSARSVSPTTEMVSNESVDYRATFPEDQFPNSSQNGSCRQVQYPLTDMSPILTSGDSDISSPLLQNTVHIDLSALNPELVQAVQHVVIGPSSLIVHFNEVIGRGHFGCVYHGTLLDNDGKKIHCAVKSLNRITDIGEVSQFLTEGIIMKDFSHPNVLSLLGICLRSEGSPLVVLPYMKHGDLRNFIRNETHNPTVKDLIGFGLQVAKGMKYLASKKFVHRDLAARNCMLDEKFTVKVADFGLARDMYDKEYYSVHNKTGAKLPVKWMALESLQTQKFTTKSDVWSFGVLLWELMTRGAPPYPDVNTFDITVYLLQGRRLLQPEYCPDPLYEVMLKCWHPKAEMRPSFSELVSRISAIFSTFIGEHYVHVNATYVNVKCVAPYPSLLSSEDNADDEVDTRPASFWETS
Sequence of Cytochrome P450 3A4 (P08684 whole entry): as the sequence (P08684 whole entry) above

In the case of `CC(c1ccc2ncc(-c3ccc(F)cc3)cc2c1)n1nnc2ncc(-c3ccncc3)nc21` (stereo not drawn), the IC50 (NCI-H1993) is reported as 8.7 nM, the IC50 (SNU-5) is reported as 7 nM and the microsomal CLint at 1 µM [1] is reported as 14 µL/min/mg. It also gave a microsomal CLint at 1 µM [2] of 56 µL/min/mg, a remaining at 0.5 h, 1 µM [3] of 105% and a remaining at 0.5 h, 1 µM [4] of 91%. It also gave a remaining at 0.5 h, 1 µM [5] of 97% and a microsomal CLint at 1 µM [6] of 65 µL/min/mg.

`CC(c1ccc2nc(-c3cnn(C)c3)ccc2c1)n1nnc2ncc(-c3cnn(C)c3)nc21` (stereo not drawn) gave an IC50 [7] of over 100 nM.

Work on `CC(c1ccc2nc(-c3cnn(C)c3)ccc2c1)n1nnc2ncc(-c3ccc(N)cc3)nc21` (stereo not drawn) yielded an IC50 [7] of over 100 nM.

For `CNC(=O)c1ccc(-c2cnc3nnn(C(C)c4ccc5ncc(-c6ccc(F)cc6)cc5c4)c3n2)cc1F` (stereo not drawn), the IC50 (NCI-H1993) was 4.2 nM, the IC50 (SNU-5) was 3.7 nM and the microsomal CLint at 1 µM [1] was 15 µL/min/mg. It also gave a microsomal CLint at 1 µM [2] of 57 µL/min/mg, a remaining at 0.5 h, 1 µM [3] of 104% and a remaining at 0.5 h, 1 µM [4] of 97%. It also gave a remaining at 0.5 h, 1 µM [5] of 93% and a microsomal CLint at 1 µM [6] of 119 µL/min/mg.

In the case of `CC(c1cc2cc(-c3cnn(C)c3)cnc2cc1F)n1nnc2ncc(-c3ccncc3)nc21` (stereo not drawn), the “inhibition (INH)” value (Cytochrome P450 2C19) is reported as “Active”, the inhibition at 10 µM (CYP2C9) is reported as under 50% and the IC50 (NCI-H1993) is reported as 3.2 nM. For the same compound, the IC50 (SNU-5) was 2.5 nM, the microsomal CLint at 1 µM [1] was 4 µL/min/mg and the microsomal CLint at 1 µM [2] was 55 µL/min/mg. For the same compound, the remaining at 0.5 h, 1 µM [3] was 113%, the remaining at 0.5 h, 1 µM [4] was 106% and the “inhibition (INH)” value (Cytochrome P450 2C9) was “Active”. The “inhibition (INH)” value (Cytochrome P450 3A4) was “Active”, the inhibition at 10 µM (CYP2C19) was under 50% and the inhibition at 10 µM (CYP3A4) was under 50%. For the same compound, the inhibition at 10 µM (CYP2D6) was under 50%, the inhibition at 10 µM (CYP1A2) was under 50% and the remaining at 0.5 h, 1 µM [5] was 103%. It also gave a microsomal CLint at 1 µM [6] of 49 µL/min/mg.

In the case of `CNC(=O)c1ccc(-c2cnc3nnn(C(C)c4c(F)cc5ncc(-c6cnn(C)c6)cc5c4F)c3n2)cc1F` (stereo not drawn), the “inhibition (INH)” value (Cytochrome P450 2C19) is reported as “Active”, the inhibition at 10 µM (CYP2C9) is reported as under 50% and the IC50 (SNU-5) is reported as 0.9 nM. For the same compound, the microsomal CLint at 1 µM [1] was 5 µL/min/mg, the microsomal CLint at 1 µM [2] was 48 µL/min/mg and the remaining at 0.5 h, 1 µM [3] was 92%. For the same compound, the remaining at 0.5 h, 1 µM [4] was 95%, the “inhibition (INH)” value (Cytochrome P450 2C9) was “Active” and the inhibition at 10 µM (CYP2C19) was under 50%. For the same compound, the inhibition at 10 µM (CYP3A4) was under 50%, the inhibition at 10 µM (CYP2D6) was under 50% and the inhibition at 10 µM (CYP1A2) was under 50%. The remaining at 0.5 h, 1 µM [5] was 95% and the microsomal CLint at 1 µM [6] was 187 µL/min/mg.

In the case of `CC(c1c(F)cc2ncc(-c3ccc(F)cc3)cc2c1F)n1nnc2ncc(-c3cnn(C)c3)nc21` (stereo not drawn), the IC50 (NCI-H1993) is reported as 2.6 nM and the IC50 (SNU-5) is reported as 2.2 nM.

Work on `CC(c1ccc2ncc(-c3cnn(C)c3)cc2c1)n1nnc2ncc(-c3ccncc3)nc21` (stereo not drawn) yielded an inhibition at 10 µM (CYP2C9) of under 50%, an IC50 (NCI-H1993) of 0.9 nM and an IC50 (SNU-5) of 1.2 nM. The microsomal CLint at 1 µM [1] was 22 µL/min/mg, the microsomal CLint at 1 µM [2] was 61 µL/min/mg and the remaining at 0.5 h, 1 µM [3] was 104%. For the same compound, the remaining at 0.5 h, 1 µM [4] was 94%, the “inhibition (INH)” value (Cytochrome P450 3A4) was “Active” and the inhibition at 10 µM (CYP2C19) was under 50%. For the same compound, the inhibition at 10 µM (CYP3A4) was under 50%, the inhibition at 10 µM (CYP2D6) was under 50% and the inhibition at 10 µM (CYP1A2) was under 50%. It also gave a remaining at 0.5 h, 1 µM [5] of 90% and a microsomal CLint at 1 µM [6] of 78 µL/min/mg.

For `CC(c1ccc2ncc(-c3cnn(C)c3)cc2c1)n1nnc2ncc(-c3cnn(CCO)c3)nc21` (stereo not drawn), the “inhibition (INH)” value (Cytochrome P450 2C19) was “Active”, the inhibition at 10 µM (CYP2C9) was under 50% and the IC50 (NCI-H1993) was 0.2 nM. It also gave an IC50 (SNU-5) of 1.8 nM, a microsomal CLint at 1 µM [2] of 6 µL/min/mg and a remaining at 0.5 h, 1 µM [3] of 105%. The remaining at 0.5 h, 1 µM [4] was 104%, the “inhibition (INH)” value (Cytochrome P450 2C9) was “Active” and the inhibition at 10 µM (CYP2C19) was under 50%. It also gave an inhibition at 10 µM (CYP3A4) of under 50%, an inhibition at 10 µM (CYP2D6) of under 50% and an inhibition at 10 µM (CYP1A2) of under 50%. The remaining at 0.5 h, 1 µM [5] was 108% and the microsomal CLint at 1 µM [6] was 16 µL/min/mg.
